Source: PubChem BioAssay AID602407 (Southern Research Specialized Biocontainment Screening …, 2012)
The source made the active and inactive calls.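 The calls were made as follows: active = inhibition of 30% or more at any tested concentration; inactive = the rest.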

Target: Cytosol aminopeptidase (Homo sapiens) (UniProt P28838)
Assay: HuM17LAP enzyme activity inhibition – biochemical, QFRET fluorogenic substrate, counter-screen for PfM17LAP inhibitor project, dose response (AID 602407)
Details: recombinant human M17LAP, H-Leu-NHMec fluorogenic cleavage
Procedure, shortened: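 System: recombinant human M17LAP enzyme. Times: enzyme reaction with compounds, 90 min at room temperature. Detection: NHMec fluorescence, 370/460 nm. Benchmarks: full reaction and enzyme-free controls.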

Sequence of Cytosol aminopeptidase (Homo sapiens) (P28838 whole entry, looked up): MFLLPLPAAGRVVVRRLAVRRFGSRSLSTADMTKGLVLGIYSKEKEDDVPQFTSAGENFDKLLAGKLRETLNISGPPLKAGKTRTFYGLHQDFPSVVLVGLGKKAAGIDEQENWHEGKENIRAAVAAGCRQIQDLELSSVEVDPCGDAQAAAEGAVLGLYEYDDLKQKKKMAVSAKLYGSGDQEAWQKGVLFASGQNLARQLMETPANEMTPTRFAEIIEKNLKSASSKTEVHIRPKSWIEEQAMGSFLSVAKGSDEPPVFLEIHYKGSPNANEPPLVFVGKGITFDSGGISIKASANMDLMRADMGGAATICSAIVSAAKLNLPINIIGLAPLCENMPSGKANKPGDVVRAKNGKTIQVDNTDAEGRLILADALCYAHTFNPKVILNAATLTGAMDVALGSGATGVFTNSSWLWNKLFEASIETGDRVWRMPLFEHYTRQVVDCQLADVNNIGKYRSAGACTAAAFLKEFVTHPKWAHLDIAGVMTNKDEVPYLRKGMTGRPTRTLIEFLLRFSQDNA

Row | IC50 | SMILES
1 | 8380 nM | O=C(NO)c1ccc2ccccc2c1
2 | 530 nM | CCCCOc1ccc(C(C)C(=O)NO)cc1 (stereo not drawn)
3 | 2770 nM | CCCCOc1cccc(CC(=O)NO)c1
4 | 380 nM | CCC(C)Oc1ccc(CC(=O)NO)cc1 (stereo not drawn)
5 | 490 nM | CCCOc1ccc(CC(=O)NO)cc1

Same assay, conditions: recombinant human M17LAP, H-Leu-NHMec fluorogenic cleavage; at 100 µM (top of the series)

Row | SMILES | inhibition
6 | CCCCOc1ccc(C(C)(C)C(=O)NO)cc1 | inactive
7 | CN(C)CCOc1ccc(CC(=O)O)cc1 | inactive
8 | CCCCOc1cccc(CC(=O)OC)c1 | inactive
9 | CCCCOc1ccc(C(C)C(=O)OC)cc1 (stereo not drawn) | inactive

More lines, now with the values ahead:

Row | inhibition | SMILES
10 | inactive | CCCCOc1ccc(C(C)(C)C(=O)O)cc1
11 | inactive | CCCCOc1ccc(CN(O)C(C)=O)cc1
12 | inactive | CCCOc1ccc(CC(=O)O)cc1
13 | inactive | CCCCOc1ccc(CN(O)C(=O)c2ccccc2)cc1
